Measured values gathered from unrelated publications.
Compare with care: the assays were run in different laboratories.
Target: Serine/threonine-protein kinase STK11 (STK11, Homo sapiens, UniProt Q15831)
Sequence (Q15831 1-433, as in one of the studies): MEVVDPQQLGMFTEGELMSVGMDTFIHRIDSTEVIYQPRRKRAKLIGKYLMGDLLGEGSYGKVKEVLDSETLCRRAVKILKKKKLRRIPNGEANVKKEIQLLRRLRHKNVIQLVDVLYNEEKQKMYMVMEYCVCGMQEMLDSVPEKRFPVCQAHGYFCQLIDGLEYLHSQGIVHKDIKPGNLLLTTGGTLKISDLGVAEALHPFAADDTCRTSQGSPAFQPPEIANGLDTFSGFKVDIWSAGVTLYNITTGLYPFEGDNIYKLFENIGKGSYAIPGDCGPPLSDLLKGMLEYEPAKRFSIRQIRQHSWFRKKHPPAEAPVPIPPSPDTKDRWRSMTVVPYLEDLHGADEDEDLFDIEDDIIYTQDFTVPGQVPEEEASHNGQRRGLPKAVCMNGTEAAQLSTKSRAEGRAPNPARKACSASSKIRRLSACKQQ

Compound | assay | conditions | measurement | result
Cc1nn(C)cc1-c1nc2c(N3CCN(Cc4ccc(Cl)cc4)CC3)c(Cl)cnc2[nH]1 | binding, competition with immobilised ligand | 1 µM | remaining binding | 100%
COc1cc(Nc2ncc(F)c(Nc3ccc4c(n3)NC(=O)C(C)(C)O4)n2)cc(OC)c1OC | binding | 10 µM | inhibition | 0%
O=c1[nH]c2ccccc2n1C1CCN(Cc2ccc(-c3[nH]c4cc5ncnc5cc4nc3-c3ccccc3)cc2)CC1 | cell-free assay | 0.5 µM | remaining signal | 95.6%
Cn1cncc1[C@@](O)(COc1ccc(C#N)cc1-c1ccc(OC(F)(F)F)cc1)c1ccc(C#N)cc1 | cell-free assay, competition with immobilised ligand | 1 µM | remaining binding | 100%
COc1ncccc1-c1cnn2ccc(N3CCN(C(=O)OC(C)C)CC3)nc12 | binding, competition with immobilised ligand | 1 µM | remaining binding | 9.7%
Nc1ncc(-c2nc(N3CCOCC3)nc(N3CCOCC3)n2)c(C(F)F)n1 | binding, competition with immobilised ligand | 10 µM | remaining binding | 91%
N#CC1(c2ccccn2)CCN(Cc2cc(C(=O)O)c(=O)n3ccccc23)CC1 | cell-free assay, competition with immobilised ligand | 1 µM | remaining binding | 100%
CC(C)(C)c1cc(C=C(C#N)C#N)cc(Br)c1O | enzyme activity, inhibitor | 0.5 µM | remaining activity | 85.2%
